Laboratory results published in ChEMBL document CHEMBL1123904, “Synthesis, structure, and biological activity of certain 2-deoxy-beta-D-ribo-hexopyranosyl nucleosides and nucleotides” (J Med Chem, 1987).

How the values were obtained:
[1] = substrate: Nc1nc(N)c2ncn(C3CC(O)C(O)C(CO)O3)c2n1; assay: (§1) Kinetic parameters for adenosine deaminase (ADase) was determined
Procedure, shortened: (§2)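 Calf intestine adenosine deaminase; substrate and inhibitor kinetic parameters measured spectrophotometrically.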

[2] = substrate: Nc1ncnc2c1ncn2C1CC(O)C(O)C(CO)O1; assay: as §1; procedure, shortened: as §2
[3] = substrate: Nc1ncnc2c1ncn2[C@@H]1O[C@H](CO)[C@@H](O)[C@H]1O; assay: as §1; procedure, shortened: as §2

B1: Adenosine deaminase (Bos taurus), P56658 (protein)
chain: MAQTPAFNKPKVELHVHLDGAIKPETILYYGRKRGIALPADTPEELQNIIGMDKPLSLPEFLAKFDYYMPAIAGCREAVKRIAYEFVEMKAKDGVVYVEVRYSPHLLANSKVEPIPWNQAEGDLTPDEVVSLVNQGLQEGERDFGVKVRSILCCMRHQPSWSSEVVELCKKYREQTVVAIDLAGDETIEGSSLFPGHVKAYAEAVKSGVHRTVHAGEVGSANVVKEAVDTLKTERLGHGYHTLEDATLYNRLRQENMHFEVCPWSSYLTGAWKPDTEHPVVRFKNDQVNYSLNTDDPLIFKSTLDTDYQMTKNEMGFTEEEFKRLNINAAKSSFLPEDEKKELLDLLYKAYGMPSPASAEQCL
- Km [1]: 900 µM
- Km [2]: 57 µM
- Km [3]: 31 µM
